Measurements published in ChEMBL document CHEMBL4325893, “Synthesis and antibacterial profiles of targeted triclosan derivatives” (2019).
In brackets after ≈: the same amount, converted by molar mass.

Columns and labels:
Aeromonas hydrophila = experiment: Antibacterial activity against Aeromonas hydrophila OCC 778 after 18 hrs; assay type: functional; settings: OCC 778, 18 h
Method in brief: (§1)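 Broth microdilution in Nutrient Broth No. 2; stocks in ethanol diluted to 0.01–128 µg/ml (triclosan) or 0.25–256 µg/ml (glycosides). Overnight 37 °C NB2 cultures diluted 1 in 10^4 in saline and added to the dilutions. Incubation at 37 °C with agitation, OD read every 15 min; MIC is the lowest concentration preventing any OD rise after 18 h.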

Citrobacter freundii [1] = experiment: Antibacterial activity against Citrobacter freundii OCC 851 after 18 hrs; assay type: functional; settings: OCC 851, 18 h; method in brief: as §1
Cronobacter sakazakii = experiment: Antibacterial activity against Cronobacter sakazakii 29544 after 18 hrs; assay type: functional; settings: Cronobacter sakazakii, 29544, 18 h; method in brief: as §1
Klebsiella aerogenes [2] = experiment: Antibacterial activity against Enterobacter aerogenes ATCC 13048 after 18 hrs; assay type: functional; settings: ATCC 13048, 18 h; method in brief: as §1
[3] = Antibacterial activity against Enterobacter cloacae ATCC 13047 after 18 hrs; assay type: functional, Enterobacter cloacae subsp. cloacae; settings: ATCC 13047, 18 h; method in brief: as §1
Escherichia coli [4] = experiment: Antibacterial activity against Escherichia coli ATCC 8739 after 18 hrs; assay type: functional; settings: ATCC 8739, 18 h; method in brief: as §1
Escherichia coli [5] = experiment: Antibacterial activity against Escherichia coli ATCC 10536 after 18 hrs; assay type: functional; settings: ATCC 10536, 18 h; method in brief: as §1
Escherichia coli [6] = experiment: Antibacterial activity against Escherichia coli ATCC 11775 after 18 hrs; assay type: functional; method in brief: as §1
Escherichia coli [7] = experiment: Antibacterial activity against Escherichia coli ATCC 25922 after 18 hrs; assay type: functional; settings: ATCC 25922, 18 h; method in brief: as §1
Escherichia coli [8] = experiment: Antibacterial activity against Escherichia coli ATCC 35218 after 18 hrs; assay type: functional; settings: ATCC 35218, 18 h; method in brief: as §1
Escherichia coli [9] = experiment: Antibacterial activity against Escherichia coli 700728 after 18 hrs; assay type: functional; settings: Escherichia coli, 700728, 18 h; method in brief: as §1
Escherichia coli [10] = experiment: Antibacterial activity against Escherichia coli NCTC 13216 after 18 hrs; assay type: functional; settings: NCTC 13216, 18 h; method in brief: as §1
Escherichia coli [11] = experiment: Antibacterial activity against Escherichia coli OCC 122 after 18 hrs; assay type: functional; settings: OCC 122, 18 h; method in brief: as §1
Escherichia hermannii = experiment: Antibacterial activity against Escherichia hermannii 33650 after 18 hrs; assay type: functional; settings: Atlantibacter hermannii, 33650, 18 h; method in brief: as §1
Hafnia alvei = experiment: Antibacterial activity against Hafnia alvei 13337 after 18 hrs; assay type: functional; settings: Hafnia alvei, 13337, 18 h; method in brief: as §1
Klebsiella aerogenes [12] = experiment: Antibacterial activity against Klebsiella aerogenes NCTC 8167 after 18 hrs; assay type: functional; settings: NCTC 8167, 18 h; method in brief: as §1
Klebsiella pneumoniae [13] = experiment: Antibacterial activity against Klebsiella pneumoniae ATCC 10031 after 18 hrs; assay type: functional; settings: ATCC 10031, 18 h; method in brief: as §1
Proteus mirabilis = experiment: Antibacterial activity against Proteus mirabilis ATCC 12453 after 18 hrs; assay type: functional; settings: ATCC 12453, 18 h; method in brief: as §1
Proteus vulgaris = experiment: Antibacterial activity against Proteus vulgaris OCC 195 after 18 hrs; assay type: functional; settings: OCC 195, 18 h; method in brief: as §1
Pseudomonas aeruginosa = experiment: Antibacterial activity against Pseudomonas aeruginosa ATCC 27853 after 18 hrs; assay type: functional; settings: ATCC 27853, 18 h; method in brief: as §1
Klebsiella pneumoniae [14] = experiment: Antibacterial activity against Klebsiella pneumoniae ATCC 13883 after 18 hrs; assay type: functional; settings: ATCC 13883, 18 h; method in brief: as §1
Citrobacter freundii [15] = experiment: Antibacterial activity against Citrobacter freundii 8090 after 18 hrs; assay type: functional; settings: Citrobacter freundii, 8090, 18 h; method in brief: as §1
Serratia marcescens = experiment: Antibacterial activity against Serratia marcescens OCC 217 after 18 hrs; assay type: functional; settings: OCC 217, 18 h; method in brief: as §1
Bacillus cereus = experiment: Antibacterial activity against Bacillus cereus ATCC 14579 after 18 hrs; assay type: functional; settings: ATCC 14579, 18 h; method in brief: as §1
Bacillus subtilis = experiment: Antibacterial activity against Bacillus subtilis NCTC 10073 after 18 hrs; assay type: functional; settings: NCTC 10073, 18 h; method in brief: as §1
Enterococcus faecalis [16] = experiment: Antibacterial activity against Enterococcus faecalis ATCC 29212 after 18 hrs; assay type: functional; settings: ATCC 29212, 18 h; method in brief: as §1
Enterococcus faecalis [17] = experiment: Antibacterial activity against Enterococcus faecalis ATCC 33186 after 18 hrs; assay type: functional; settings: ATCC 33186, 18 h; method in brief: as §1
Enterococcus faecium = experiment: Antibacterial activity against Enterococcus faecium ATCC 19434 after 18 hrs; assay type: functional; settings: ATCC 19434, 18 h; method in brief: as §1

OC[C@H]1O[C@H](Oc2cc(Cl)ccc2Oc2ccc(Cl)cc2Cl)[C@@H](O)[C@@H](O)[C@@H]1O
MIC (Aeromonas hydrophila): > 256 µg/mL
MIC (Citrobacter freundii [1]): 64 µg/mL (≈ 142 µM)
MIC (Cronobacter sakazakii): 128 µg/mL (≈ 283 µM)
MIC (Klebsiella aerogenes [2]): 32 µg/mL (≈ 70.8 µM)
MIC [3]: 8 µg/mL (≈ 17.7 µM)
MIC (Escherichia coli [4]): 4 to 64 µg/mL (≈ 8.86 to 142 µM)
MIC (Escherichia coli [5]): 4 to 64 µg/mL (≈ 8.86 to 142 µM)
MIC (Escherichia coli [6]): 4 to 64 µg/mL (≈ 8.86 to 142 µM)
MIC (Escherichia coli [7]): 4 to 64 µg/mL (≈ 8.86 to 142 µM)
MIC (Escherichia coli [8]): 4 to 64 µg/mL (≈ 8.86 to 142 µM)
MIC (Escherichia coli [9]): 4 to 64 µg/mL (≈ 8.86 to 142 µM)
MIC (Escherichia coli [10]): 4 to 64 µg/mL (≈ 8.86 to 142 µM)
MIC (Escherichia coli [11]): 4 to 64 µg/mL (≈ 8.86 to 142 µM)
MIC (Escherichia hermannii): 16 µg/mL (≈ 35.4 µM)
MIC (Hafnia alvei): 4 µg/mL (≈ 8.86 µM)
MIC (Klebsiella aerogenes [12]): 32 µg/mL (≈ 70.8 µM)
MIC (Klebsiella pneumoniae [13]): 4 µg/mL (≈ 8.86 µM)
MIC (Proteus mirabilis): 16 µg/mL (≈ 35.4 µM)
MIC (Proteus vulgaris): 32 µg/mL (≈ 70.8 µM)
MIC (Pseudomonas aeruginosa): > 256 µg/mL
MIC (Klebsiella pneumoniae [14]): 4 µg/mL (≈ 8.86 µM)
MIC (Citrobacter freundii [15]): 64 µg/mL (≈ 142 µM)
MIC (Serratia marcescens): > 256 µg/mL
MIC (Bacillus cereus): 256 µg/mL (≈ 567 µM)
MIC (Bacillus subtilis): 128 µg/mL (≈ 283 µM)
MIC (Enterococcus faecalis [16]): 256 µg/mL (≈ 567 µM)
MIC (Enterococcus faecalis [17]): 256 µg/mL (≈ 567 µM)
MIC (Enterococcus faecium): 256 µg/mL (≈ 567 µM)
